In ChEMBL document CHEMBL4680104, “Structure-Based Optimization of Small-Molecule Inhibitors for the β-Catenin/B-Cell Lymphoma 9 Protein-Protein Interaction” (J Med Chem, 2018):
Calls of active or inactive are those of the source. The calls are words filed in the database; no cut-off is given here.

Legend:
SW480 [1] = assay: Cytotoxicity in human SW480 cells assessed as reduction in cell viability incubated for 72 hrs by MTS assay; format: functional, cell-based; details: SW480, 72 h
How it was run: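 Cells seeded at 5 × 10^3 cells/well, kept overnight at 37 °C, then exposed to inhibitors at various concentrations for 72 h. Viability read with a freshly mixed PMS (0.92 mg/mL) : MTS (2 mg/mL) reagent at 1:19, incubated 3 h at 37 °C, A490 measured. […] Triplicate; mean ± SD.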

[2] = Inhibition of protein interaction between beta-catenin D145A/E155A mutant (unknown origin)/N-terminal biotinylated human BCL9 ( 350 to 375 residues) incubated for 1 hr by Alpha-screen competitive inhibition assay
[3] = Effect on HPRT mRNA expression in human SW480 cells at 4 uM incubated for 24 hrs by qPCR analysis relative to control; format: ADME, cell-based; details: read-out: FC
How it was run: (§1)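 SW480 cells at 1 × 10^6/mL were treated with inhibitor for 24 h. Total RNA was extracted with TRIzol and cDNA made by first-strand synthesis. SYBR green qPCR used human HPRT primers, with CT values normalised to GAPDH as internal reference. Performed in triplicate.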

[4] = Effect on HPRT mRNA expression in human SW480 cells at 1 uM incubated for 24 hrs by qPCR analysis relative to control; format: ADME, cell-based; details: read-out: FC; how it was run: as §1
[5] = Effect on HPRT mRNA expression in human SW480 cells at 2 uM incubated for 24 hrs by qPCR analysis relative to control; format: ADME, cell-based; details: read-out: FC; how it was run: as §1
[6] = target: T1, beta-catenin-B-cell lymphoma 9 protein complex (Homo sapiens) (UniProt P35222+O00512); assay: Inhibition of protein interaction between beta-catenin /BCL9 in human SW480 cells assessed as reduction in Wnt target genes by measuring cyclin D1 protein expression at 2 to 8 uM incubated for 24 hrs by Western blot analysis; format: cell-based; details: dose 2-8 µM
How it was run: (§2)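 SW480 cells at 1 × 10^6 cells/mL were treated with a range of inhibitor concentrations for 24 h. Cells were lysed in Tris/NaCl/NP-40/deoxycholate/SDS buffer with protease inhibitors. Lysates were run on 8% SDS-PAGE and blotted to nitrocellulose. Blots were probed overnight at 4 °C for total β-catenin (mostly the E-cadherin-bound pool), active β-catenin (dephosphorylated S37/T41), cyclin D1, c-myc and β-tubulin. Detection used infrared secondary antibodies. Duplicate.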

[7] = Inhibition of protein interaction between beta-catenin K181A mutant (unknown origin)/N-terminal biotinylated human BCL9 ( 350 to 375 residues) incubated for 1 hr by Alpha-screen competitive inhibition assay
[8] = target: T1, beta-catenin-B-cell lymphoma 9 protein complex (Homo sapiens); assay: Inhibition of protein interaction between beta-catenin /BCL9 in human SW480 cells assessed as reduction in Wnt target genes by measuring cyclin D1 mRNA expression incubated for 24 hrs by qPCR analysis; format: cell-based
How it was run: (§3)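 SW480 cells at 1 × 10^6/mL were treated with a range of inhibitor concentrations for 24 h. Total RNA was extracted with TRIzol and reverse-transcribed to cDNA. SYBR Green qPCR was run for Axin2, LEF1 and cyclin D1, with HPRT as a non-target housekeeping gene. CT values were normalized to GAPDH. Triplicate.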

[9] = Inhibition of protein interaction between beta-catenin D145A mutant (unknown origin)/N-terminal biotinylated human BCL9 ( 350 to 375 residues) incubated for 1 hr by Alpha-screen competitive inhibition assay
[10] = target: T1, beta-catenin-B-cell lymphoma 9 protein complex (Homo sapiens); assay: Inhibition of protein interaction between beta-catenin /BCL9 in human SW480 cells assessed as reduction in Wnt target genes by measuring Axin2 mRNA expression incubated for 24 hrs by qPCR analysis; format: cell-based; how it was run: as §3
[11] = target: T1, beta-catenin-B-cell lymphoma 9 protein complex (Homo sapiens); assay: Inhibition of protein interaction between beta-catenin /BCL9 in human SW480 cells assessed as reduction in active form of beta-catenin expression incubated for 24 hrs by Western blot analysis; format: cell-based; how it was run: as §2
[12] = target: T1, beta-catenin-B-cell lymphoma 9 protein complex (Homo sapiens); assay: Inhibition of protein interaction between beta-catenin /BCL9 in human SW480 cells assessed as reduction in Wnt target genes by measuring LEF1 mRNA expression incubated for 24 hrs by qPCR analysis; format: cell-based; how it was run: as §3
SW480 [13] = assay: Cytotoxic activity in human SW480 cells at 50 to 100 uM incubated for 4 hrs by LDH release assay; format: cell-based; details: sw480, 4 h, dose 50-100 µM
How it was run: (§4)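 SW480 cells were seeded at 2 × 10^4 cells/well and kept overnight at 37 °C. They were then exposed to a range of inhibitor concentrations for 4 h. LDH in the culture supernatant was measured with a diagnostic kit by absorbance at 490 nm. Percent cytotoxicity was calculated from experimental release against maximum release, with background subtracted. Run in triplicate.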

[14] = Inhibition of protein interaction between C-terminal 6x-histidine tagged full-length beta-catenin (1 to 781 residues) (unknown origin)/N-terminal biotinylated human E-cadherin (824 to 877 residues) incubated for 1 hr by Alpha-screen competitive inhibition assay
How it was run: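 Full-length β-catenin (residues 1–781) with a C-terminal His6 tag was expressed in E. coli BL21(DE3) after IPTG induction at 20 °C. It was purified by Ni-NTA, anion-exchange and size-exclusion chromatography. For the assay, 40 nM β-catenin was preincubated for 30 min at 4 °C with 5 nM biotinylated BCL9 or 10 nM biotinylated E-cadherin. Inhibitor was then added for 1 h at 4 °C, followed by 10 μg/mL donor and acceptor beads for 1 h at 4 °C. IC50 was obtained by nonlinear fit and converted to Ki by the Nikolovska-Coleska method. Triplicate, mean ± SD.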

[15] = Effect on HPRT mRNA expression in human SW480 cells at 100 uM incubated for 24 hrs by qPCR analysis relative to control; format: ADME, cell-based; details: read-out: FC; how it was run: as §1
[16] = Drug level in human HCT-116 cells assessed as per million cells at 50 uM incubated for 6 hrs at 37 degC in presence of DMEM media with 10% FBS; format: ADME, cell-based; details: hct-116, 6 h
How it was run: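 Cells were incubated with 50 μM compound for 6 h in 5 mL DMEM with 10% FBS, at 37 °C or at 4 °C. Cell-bound compound was quantified by a previously described method and expressed as nmol per million cells. The 4 °C incubation was used to estimate binding to the cell membrane through nonspecific association.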

SW480 [17] = assay: Cytotoxic activity in human SW480 cells at 800 uM incubated for 4 hrs by LDH release assay; format: cell-based; details: sw480, 4 h; how it was run: as §4
SW480 [18] = assay: Effect on E-cadherin-bound beta-catenin levels in human SW480 cells at 25 to 100 uM incubated for 24 hrs by Western blot analysis; format: functional, cell-based; details: dose 25-100 µM; how it was run: as §2
HCT-116 = assay: Inhibition of protein interaction between full-length beta-catenin (unknown origin) / full-length E-cadherin (unknown origin) in human HCT-116 cells incubated for 24 hrs by co-immunoprecipitation assay; format: cell-based
How it was run: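 Intact HCT116 cells at 1 × 10^6/mL were treated with a range of inhibitor concentrations for 24 h. They were then lysed in Tris pH 7.4/NaCl/NP-40/EDTA buffer with protease inhibitors and precleared on A/G agarose. Anti-β-catenin immunoprecipitation ran overnight at 4 °C, with A/G capture for 3 h and five washes. Samples were run on 8% SDS-PAGE and immunoblotted for BCL9 and E-cadherin.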

[19] = Effect on HPRT mRNA expression in human SW480 cells at 8 uM incubated for 24 hrs by qPCR analysis relative to control; format: ADME, cell-based; details: read-out: FC; how it was run: as §1

For Cl.Cl.O=C(Nc1ccc(O[C@H]2CCNC2)c(-c2ccc(F)cc2)c1)c1ccc(O[C@H]2CCNC2)c(-c2ccc3ccsc3c2)c1, the IC50 (SW480 [1]) was 2 µM, the Ki [2] was 12 µM and the fold induction at 4 µM [3] was 1.04. For the same compound, the fold induction at 1 µM [4] was 1.09, the fold induction at 2 µM [5] was 1.21 and the inhibition [6] was “Active”. The Ki [7] was 1.7 µM, the inhibition [8] was “Dose-dependent effect” and the Ki [9] was 4.2 µM. For the same compound, the inhibition [10] was “Dose-dependent effect”, the inhibition [11] was “Dose-dependent effect” and the inhibition [12] was “Dose-dependent effect”. For the same compound, the Activity (SW480 [13]) was “Toxic”.

In the case of Cl.Cl.O=C(Nc1ccc(O[C@H]2CCNC2)c(-c2ccc(F)cc2)c1)c1ccc(O[C@H]2CCNC2)c(-c2ccc3cc(F)ccc3c2)c1, the IC50 (SW480 [1]) is reported as 1.8 µM and the Activity (SW480 [13]) is reported as “Toxic”.

With Cl.Cl.O=C(Nc1ccc(O[C@H]2CCNC2)c(-c2ccc(F)cc2)c1)c1ccc(O[C@H]2CCNC2)c(C2CCC(C(F)(F)F)CC2)c1 (some centres not stated) the IC50 (SW480 [1]) was 3.6 µM and the Activity (SW480 [13]) was “Toxic”.

With Cl.Cl.O=C(Nc1ccc(O[C@H]2CCNC2)c(-c2ccc(F)cc2)c1)c1cnc(O[C@H]2CCNC2)c(-c2ccc(F)c(F)c2)c1 the IC50 (SW480 [1]) was 3 µM and the Activity (SW480 [13]) was “Toxic”.

In the case of Cl.Cl.O=C(Nc1ccc(O[C@H]2CCNC2)c(-c2ccc(F)cc2)c1)c1ccc(O[C@H]2CCNC2)c(-c2ccc(F)c(F)c2)c1, the inhibition [8] is reported as “Dose-dependent effect”, the inhibition [10] is reported as “Dose-dependent effect” and the inhibition [12] is reported as “Dose-dependent effect”. The Activity (SW480 [13]) was “Toxic”.

With Cl.Cl.O=C(Nc1ccc(O[C@@H]2CCNC2)c(-c2cccc(-c3nn[nH]n3)c2)c1)c1ccc(O[C@H]2CCNC2)c(-c2ccc(F)c(F)c2)c1 the IC50 (SW480 [1]) was 41 µM, the Ki [2] was 12 µM and the Ki [14] was > 915 µM. It also gave a fold induction at 100 µM [15] of 0.969, a Drug uptake [16] of 6.6 nmol and a Ki [7] of 4.1 µM. The Activity (SW480 [17]) was “Non-Toxic”, the inhibition [8] was “Dose-dependent effect” and the Ki [9] was 3 µM. For the same compound, the inhibition [10] was “Dose-dependent effect”, the inhibition [11] was “Dose-dependent effect” and the Activity (SW480 [18]) was “inactive”. The inhibition [12] was “Dose-dependent effect” and the inhibition (HCT-116) was “inactive”.

In the case of Cc1cc(F)ccc1-c1cc(NC(=O)c2ccc(O[C@H]3CCNC3)c(-c3ccc(F)c(F)c3)c2)ccc1O[C@H]1CCNC1.Cl.Cl, the IC50 (SW480 [1]) is reported as 0.9 µM, the fold induction at 4 µM [3] is reported as 0.136 and the fold induction at 2 µM [5] is reported as 0.166. For the same compound, the fold induction at 8 µM [19] was 0.124 and the Activity (SW480 [13]) was “Toxic”.
